According to ChEMBL document CHEMBL1122175, “Pentasubstituted quercetin analogues as selective inhibitors of particulate 3':5'-cyclic-AMP phosphodiesterase from rat brain” (J Med Chem, 1982):

Tests used:
[1] = species on record: Rattus norvegicus; assay: Relative inhibition of cAMP and cGMP hydrolysis by cytosolic phosphodiesterase
[2] = species on record: Rattus norvegicus; assay: Relative inhibition of cAMP and cGMP hydrolysis by particulate phosphodiesterase
[3] = Inhibition of rat brain cytosolic cAMP phosphodiesterase; settings: read-out: I 50
Summary of the method: (§1)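 Rat brains without cerebellum were homogenized in 0.32 M sucrose, 5 mM Tris-HCl pH 7.5, 1 mM MgCl2, 0.1 mM DTT. After a 1000g spin and a high-speed spin, the supernatant was dialyzed overnight against 20 mM Tris-HCl pH 7.5, 1 mM MgCl2, 0.1 mM DTT. Assay used 0.25 µM cAMP or cGMP in triplicate at 30 °C.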

[4] = Inhibition of rat brain particulate cAMP phosphodiesterase; settings: read-out: I50
Summary of the method: (§2)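 The particulate enzyme was the washed high-speed pellet, rehomogenized in sucrose buffer, then resuspended and dialyzed overnight in 20 mM Tris-HCl pH 7.5, 1 mM MgCl2, 0.1 mM DTT, and stored at -20 °C. Hydrolysis of 0.25 µM cAMP or cGMP was assayed at 30 °C in triplicate.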

[5] = molecular target: Phosphodiesterase 1 (Rattus norvegicus, UniProt Q63421+Q9EPR9+Q01066); assay: Inhibition of rat brain cytosolic cGMP phosphodiesterase; summary of the method: as §1
[6] = Inhibition of rat brain cytosolic cAMP phosphodiesterase (Inactive); summary of the method: as §1
[7] = Inhibition of rat brain particulate cAMP phosphodiesterase (Inactive); summary of the method: as §2
[8] = molecular target: T1, cGMP-dependent 3',5'-cyclic phosphodiesterase (Rattus norvegicus, UniProt Q01062); assay: Inhibition of rat brain particulate cGMP phosphodiesterase (Inactive); summary of the method: as §2
T1 sequence (Q01062 whole entry): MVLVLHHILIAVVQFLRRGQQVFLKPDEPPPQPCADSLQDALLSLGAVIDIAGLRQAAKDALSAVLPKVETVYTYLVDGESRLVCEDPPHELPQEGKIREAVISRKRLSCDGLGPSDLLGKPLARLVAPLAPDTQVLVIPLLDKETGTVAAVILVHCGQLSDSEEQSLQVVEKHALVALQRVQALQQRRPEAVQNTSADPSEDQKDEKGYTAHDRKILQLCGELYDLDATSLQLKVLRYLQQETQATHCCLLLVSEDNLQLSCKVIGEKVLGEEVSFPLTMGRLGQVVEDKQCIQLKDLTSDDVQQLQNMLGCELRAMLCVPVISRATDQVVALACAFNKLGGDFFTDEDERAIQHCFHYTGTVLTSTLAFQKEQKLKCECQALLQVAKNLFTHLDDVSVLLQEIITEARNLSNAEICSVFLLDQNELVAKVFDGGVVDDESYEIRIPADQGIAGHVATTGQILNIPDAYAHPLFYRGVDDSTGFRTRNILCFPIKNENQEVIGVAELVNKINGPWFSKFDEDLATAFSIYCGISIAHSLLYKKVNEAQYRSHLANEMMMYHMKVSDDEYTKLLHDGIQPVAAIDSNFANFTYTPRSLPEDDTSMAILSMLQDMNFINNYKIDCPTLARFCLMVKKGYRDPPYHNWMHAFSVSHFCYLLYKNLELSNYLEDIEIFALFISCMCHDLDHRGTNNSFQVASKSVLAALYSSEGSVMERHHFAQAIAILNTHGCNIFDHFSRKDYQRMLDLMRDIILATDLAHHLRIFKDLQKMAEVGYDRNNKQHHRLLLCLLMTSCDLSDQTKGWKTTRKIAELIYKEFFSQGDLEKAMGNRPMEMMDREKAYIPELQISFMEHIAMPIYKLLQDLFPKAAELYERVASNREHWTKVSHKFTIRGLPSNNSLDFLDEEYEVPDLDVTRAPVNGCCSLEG

[9] = molecular target: T1, cGMP-dependent 3',5'-cyclic phosphodiesterase; assay: Inhibition of rat brain particulate cGMP phosphodiesterase; summary of the method: as §2
[10] = Inhibition of rat brain particulate cAMP phosphodiesterase; settings: read-out: I 50
[11] = Inhibition of rat brain particulate cAMP phosphodiesterase (inactive); summary of the method: as §2
[12] = molecular target: T1, cGMP-dependent 3',5'-cyclic phosphodiesterase; assay: Inhibition of rat brain particulate cGMP phosphodiesterase (inactive); summary of the method: as §2
[13] = Inhibition of rat brain cytosolic cAMP phosphodiesterase (inactive); summary of the method: as §1

CCCOc1ccccc1-c1nc2[nH]nnc2c(=O)[nH]1 [ZAPRINAST]
Ratio [1]: 0.71
Ratio [2]: 1.17
IC50 [3]: 66.1 µM
IC50 [4]: 74.1 µM
I 50 [5]: 93.3 µM

CCOc1cc(OCC)c2c(=O)c(OCCO)c(-c3ccc(OCC)c(OCC)c3)oc2c1
I 50 [6]: Not Active
I 50 [7]: Not Active
I 50 [8]: Not Active

CCCOc1ccccc1-c1nc2nn[nH]c2c(=O)[nH]1 [ZAPRINAST]
IC50 ([9]; read-out: I50): 63.1 µM

CCCCOc1cc(CC2CNC(=O)N2)ccc1OC (stereo not drawn) [RO-201724]
Ratio [1]: 0.16
IC50 [10]: 74.1 µM
Ratio [2]: 0.007
IC50 [3]: 1660 µM
IC50 ([9]; read-out: I 50): 10000 µM
I 50 [5]: > 1000 µM

O=C(O)COc1cc(OCC(=O)O)c2c(=O)c(OCC(=O)O)c(-c3ccc(OCC(=O)O)c(OCC(=O)O)c3)oc2c1
I 50 [11]: Not Active
I 50 [12]: Not Active
I 50 [13]: Not Active

CCOC(=O)COc1cc(OCC(=O)OCC)c2c(=O)c(OCC(=O)OCC)c(-c3ccc(OCC(=O)OCC)c(OCC(=O)OCC)c3)oc2c1
I 50 [6]: Not Active
I 50 [7]: Not Active
I 50 [8]: Not Active

CCOc1cc(OCCBr)c2c(=O)c(OCC)c(-c3ccc(OCC)c(OCC)c3)oc2c1
Ratio [1]: < 0.04
IC50 [10]: 17 µM
Ratio [2]: 0.18
IC50 [3]: 40 µM
IC50 ([9]; read-out: I 50): 96 µM
I 50 [5]: > 1000 µM

O=c1c(OCCBr)c(-c2ccc(OCCBr)c(OCCBr)c2)oc2cc(OCCBr)cc(OCCBr)c12
Ratio [1]: 0.05
IC50 [10]: 18 µM
Ratio [2]: 0.73
IC50 [3]: 500 µM
IC50 ([9]; read-out: I 50): 24.5 µM
I 50 [5]: 10000 µM

O=c1c(OCCO)c(-c2ccc(OCCO)c(OCCO)c2)oc2cc(OCCO)cc(OCCO)c12
Ratio [1]: 0.17
IC50 [10]: 69 µM
Ratio [2]: 0.05
IC50 [3]: 470 µM
IC50 ([9]; read-out: I 50): 1300 µM
I 50 [5]: 2800 µM

CCOc1cc(OCC(=O)O)c2c(=O)c(OCC)c(-c3ccc(OCC)c(OCC)c3)oc2c1
Ratio [1]: 0.32
IC50 [10]: 16 µM
Ratio [2]: 0.32
IC50 [3]: 20 µM
IC50 ([9]; read-out: I 50): 48 µM
I 50 [5]: 63 µM

CCOc1cc(OCC)c2c(=O)c(OCCN(CC)CC)c(-c3ccc(OCC)c(OCC)c3)oc2c1
Ratio [1]: 0.79
Ratio [2]: 0.16
IC50 [3]: 37 µM
IC50 [4]: 20 µM
IC50 ([9]; read-out: I50): 126 µM
I 50 [5]: 47 µM

CCOc1cc(O)c2c(=O)c(OCC)c(-c3ccc(OCC)c(OCC)c3)oc2c1
I 50 [6]: Not Active
I 50 [7]: Not Active
I 50 [8]: Not Active

CCOc1cc(OCC)c2c(=O)c(OCC(=O)O)c(-c3ccc(OCC)c(OCC)c3)oc2c1
Ratio [1]: < 0.01
IC50 [10]: 22 µM
Ratio [2]: 0.31
IC50 [3]: 10 µM
IC50 ([9]; read-out: I 50): 71 µM
I 50 [5]: > 1000 µM

CCOc1cc(OCC)c2c(=O)c(OCC)c(-c3ccc(OCC)c(OCC)c3)oc2c1
Ratio [1]: < 0.007
IC50 [10]: 7.7 µM
Ratio [2]: 0.02
IC50 [3]: 70 µM
IC50 ([9]; read-out: I 50): 350 µM
I 50 [5]: > 10000 µM

COc1cc(OC)c2c(=O)c(OC)c(-c3ccc(OC)c(OC)c3)oc2c1
Ratio [1]: < 0.008
IC50 [10]: 10.2 µM
Ratio [2]: 0.1
IC50 [3]: 6.3 µM
IC50 ([9]; read-out: I 50): 96 µM
I 50 [5]: > 1000 µM

CCOC(=O)COc1c(-c2ccc(OCC)c(OCC)c2)oc2cc(OCC)cc(OCC)c2c1=O
I 50 [6]: Not Active
I 50 [7]: Not Active
I 50 [8]: Not Active

CCCOc1cc(OCCC)c2c(=O)c(OCCC)c(-c3ccc(OCCC)c(OCCC)c3)oc2c1
I 50 [6]: Not Active
I 50 [7]: Not Active
I 50 [8]: Not Active

CCOc1cc(OCC)c2c(=O)c(O)c(-c3ccc(OCC)c(OCC)c3)oc2c1
I 50 [6]: Not Active
I 50 [7]: Not Active
I 50 [8]: Not Active

CCCC(=O)Oc1cc(OC(=O)CCC)c2c(=O)c(OC(=O)CCC)c(-c3ccc(OC(=O)CCC)c(OC(=O)CCC)c3)oc2c1
I 50 [6]: Not Active
I 50 [7]: Not Active
I 50 [8]: Not Active

O=c1c(O)c(-c2ccc(O)c(O)c2)oc2cc(O)cc(O)c12 [QUERCETIN]
Ratio [1]: 0.32
IC50 [10]: 20 µM
Ratio [2]: 0.24
IC50 [3]: 87 µM
IC50 ([9]; read-out: I 50): 81.3 µM
I 50 [5]: 275 µM

CCOc1cc(OCCN(CC)CC)c2c(=O)c(OCC)c(-c3ccc(OCC)c(OCC)c3)oc2c1
Ratio [1]: 0.6
Ratio [2]: 0.11
IC50 [3]: 35 µM
IC50 [4]: 10 µM
IC50 ([9]; read-out: I50): 80 µM
I 50 [5]: 58 µM

CCC(=O)Oc1cc(OC(=O)CC)c2c(=O)c(OC(=O)CC)c(-c3ccc(OC(=O)CC)c(OC(=O)CC)c3)oc2c1
I 50 [6]: Not Active
I 50 [8]: Not Active

CC(=O)Oc1cc(OC(C)=O)c2c(=O)c(OC(C)=O)c(-c3ccc(OC(C)=O)c(OC(C)=O)c3)oc2c1
IC50 [10]: 126 µM
Ratio [2]: 0.46
IC50 [3]: 355 µM
IC50 ([9]; read-out: I 50): 275 µM

CCOC(=O)COc1cc(OCC)cc2oc(-c3ccc(OCC)c(OCC)c3)c(OCC)c(=O)c12
Ratio [1]: < 0.08
IC50 [10]: 8.3 µM
Ratio [2]: 0.01
IC50 [3]: 80 µM
IC50 ([9]; read-out: I 50): 700 µM
I 50 [5]: > 1000 µM
